Article PMC11152992 (Nature, 2024)

Tests used:
5-HT1A = molecular target: T1, 5-HT1A (Homo sapiens, UniProt P08908); test: 5-HT1A-mediated Gi1 activation, BRET; format: cell-based; conditions: for EC50: read-out: Gi BRET EC50, 5-HT1A-mediated Gi1 activation, HEK293-T cells; for maximum drug effect (Emax): 5-HT1A-mediated activation of Gi1, BRET; for selectivity for 5-HT1A > 5-HT2A: Gi BRET at 5-HT1A versus Gq BRET at 5-HT2A; for 5-HT1A efficacy (in words): Gi BRET, compared with serotonin
T1 sequence (P08908 1-422): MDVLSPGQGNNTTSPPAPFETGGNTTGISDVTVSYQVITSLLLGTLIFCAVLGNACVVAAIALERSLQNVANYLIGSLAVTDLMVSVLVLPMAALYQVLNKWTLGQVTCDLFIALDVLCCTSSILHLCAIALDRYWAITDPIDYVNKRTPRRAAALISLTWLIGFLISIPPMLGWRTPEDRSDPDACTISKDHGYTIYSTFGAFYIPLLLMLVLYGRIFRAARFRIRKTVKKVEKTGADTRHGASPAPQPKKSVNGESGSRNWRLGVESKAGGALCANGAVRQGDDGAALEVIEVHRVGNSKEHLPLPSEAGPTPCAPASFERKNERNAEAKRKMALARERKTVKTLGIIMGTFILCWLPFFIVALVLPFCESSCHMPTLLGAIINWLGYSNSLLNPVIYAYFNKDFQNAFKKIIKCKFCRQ

5-HT2A = 5-HT2A (Homo sapiens, UniProt P28223); test: 5-HT2A-mediated Gq activation, BRET; format: cell-based; conditions: for decrease in 5-HT2A potency: relative to 5-MeO-DMT
Chain of 5-HT2A (P28223 whole entry): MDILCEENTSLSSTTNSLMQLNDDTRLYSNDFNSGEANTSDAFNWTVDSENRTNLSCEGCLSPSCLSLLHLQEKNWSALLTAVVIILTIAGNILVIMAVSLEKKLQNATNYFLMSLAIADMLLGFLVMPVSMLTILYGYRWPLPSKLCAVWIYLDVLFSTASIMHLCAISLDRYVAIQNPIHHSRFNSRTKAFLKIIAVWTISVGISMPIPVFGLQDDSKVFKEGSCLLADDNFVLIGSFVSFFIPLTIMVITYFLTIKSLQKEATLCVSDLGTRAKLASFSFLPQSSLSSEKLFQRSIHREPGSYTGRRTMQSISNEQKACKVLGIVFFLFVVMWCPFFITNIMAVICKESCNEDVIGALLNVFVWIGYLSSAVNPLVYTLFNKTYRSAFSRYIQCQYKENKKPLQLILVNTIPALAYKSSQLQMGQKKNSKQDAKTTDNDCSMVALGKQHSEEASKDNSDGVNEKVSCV

[1] = Human plasma protein binding; format: in vitro ADME; conditions: for % Compound remaining at 4 h: 37 °C
[2] = tested on: other neurotransmitter transporters (OCT1, OCT2, PMAT); test: OCT1, OCT2 and PMAT uptake inhibition; format: cell-based
[3] = Pharmacokinetics in plasma and brain after s.c. administration; format: in vivo, C57BL/6 male mice; conditions: mice; for AUClast / Cmax: 1 mg/kg SC
How it was run: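 Male C57BL/6 mice (27; 3 per time point) received a subcutaneous solution formulation. Retro-orbital blood (~60 μl) was taken under light isoflurane at 0.083–12 h. Plasma and brain levels were measured by LC–MS/MS with non-compartmental analysis: Cmax and Tmax as observed, AUClast by linear trapezoidal rule, Kp calculated. For plasma protein binding, compound was spiked at 5 μM final into mouse plasma and dialysed 4 h at 37 °C.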

[4] = tested on: locomotor activity (measure of 5-HT1A activation); test: Open-field locomotion assay; format: in vivo, C57BL/6J mice; conditions: mice, s.c.
How it was run: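 Male C57BL/6J mice aged 10–15 weeks were habituated for 30 min, then pretreated with vehicle or WAY-100635 (1 or 2 mg kg⁻¹ s.c.). Test compound followed 15 min later, s.c. at 0.1–3 or 0.3–10 mg kg⁻¹. Mice were placed immediately in a clear arena lit at about 330 lux. Observers were blinded; total locomotion was recorded automatically over 30 min, n = 7–8 per group.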

[5] = Mouse plasma protein binding; format: in vitro ADME; conditions: for % Compound remaining at 4 h: 37 °C; for fraction unbound at 4 h, 5 µM: mouse, mouse plasma
[6] = tested on: all other G protein-coupled 5-HT receptors; test: Off-target activity at 5-HT receptors; format: cell-based, human; conditions: compared with activity at 5-HT1A
[7] = tested on: chronic social defeat stress mice; test: Sucrose preference test after chronic social defeat stress; format: in vivo, C57BL/6J mice
How it was run: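 Chronic social defeat was 10 days of 10-min bouts by CD-1 aggressors in male C57BL/6J mice. On day 10, stressed mice were housed singly and habituated to two water bottles, then given a two-bottle choice between water and 1% sucrose. Data were pooled from two independent experiments.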

[8] = tested on: chronic social defeat stress mice; test: Social interaction; format: in vivo, C57BL/6J mice
How it was run: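 Male C57BL/6J mice, 8 weeks old, had 10 consecutive days of 10-min defeat by a new CD-1 aggressor each day, then were housed overnight across a partition; controls were pair-housed and handled daily. Drug or vehicle was given 1 h after the last defeat, with SI testing 24 h later. The interaction ratio was interaction-zone time, target vs no-target; corner time and no-target locomotion were also scored. Pooled from three experiments; two-way ANOVA; resilient (>1) vs susceptible (<1) compared by Fisher's exact test.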

[9] = Mouse brain tissue binding; format: in vitro ADME; conditions: for % Compound remaining at 4 h: 37 °C; for fraction unbound at 4 h, 5 µM: mouse, mouse brain tissue
[10] = molecular target: serotonin transporter (SERT) (Homo sapiens, UniProt P31645); test: Serotonin transporter uptake inhibition; format: cell-based
Chain of serotonin transporter (SERT) (P31645 whole entry, species assumed): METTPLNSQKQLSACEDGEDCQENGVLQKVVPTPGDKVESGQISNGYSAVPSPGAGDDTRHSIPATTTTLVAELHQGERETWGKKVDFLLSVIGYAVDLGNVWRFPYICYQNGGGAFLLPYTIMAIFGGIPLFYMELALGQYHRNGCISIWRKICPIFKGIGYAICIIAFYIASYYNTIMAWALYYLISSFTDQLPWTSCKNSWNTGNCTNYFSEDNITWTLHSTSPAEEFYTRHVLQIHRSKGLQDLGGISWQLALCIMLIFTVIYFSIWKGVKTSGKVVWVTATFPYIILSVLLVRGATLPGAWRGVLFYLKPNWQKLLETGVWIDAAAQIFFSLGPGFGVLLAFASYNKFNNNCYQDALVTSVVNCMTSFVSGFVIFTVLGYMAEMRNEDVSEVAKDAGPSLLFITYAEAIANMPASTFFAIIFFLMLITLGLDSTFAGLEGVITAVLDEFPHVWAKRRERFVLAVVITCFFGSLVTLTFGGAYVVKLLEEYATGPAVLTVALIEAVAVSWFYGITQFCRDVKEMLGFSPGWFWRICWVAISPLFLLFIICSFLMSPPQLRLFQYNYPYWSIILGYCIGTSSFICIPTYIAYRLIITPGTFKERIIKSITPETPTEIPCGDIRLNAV

[11] = tested on: head-twitch response (measure of 5-HT2A activation); test: Head-twitch response; format: in vivo, C57BL/6J mice; conditions: mice
5-HT2A(N343A) = 5-HT2A(N343A) (Homo sapiens, UniProt P28223, N343A); test: 5-HT2A-Gq BRET at mutant receptor N343A; format: cell-based; conditions: 5-HT2A N343A versus wild type
Chain of 5-HT2A(N343A) (P28223 whole entry N343A): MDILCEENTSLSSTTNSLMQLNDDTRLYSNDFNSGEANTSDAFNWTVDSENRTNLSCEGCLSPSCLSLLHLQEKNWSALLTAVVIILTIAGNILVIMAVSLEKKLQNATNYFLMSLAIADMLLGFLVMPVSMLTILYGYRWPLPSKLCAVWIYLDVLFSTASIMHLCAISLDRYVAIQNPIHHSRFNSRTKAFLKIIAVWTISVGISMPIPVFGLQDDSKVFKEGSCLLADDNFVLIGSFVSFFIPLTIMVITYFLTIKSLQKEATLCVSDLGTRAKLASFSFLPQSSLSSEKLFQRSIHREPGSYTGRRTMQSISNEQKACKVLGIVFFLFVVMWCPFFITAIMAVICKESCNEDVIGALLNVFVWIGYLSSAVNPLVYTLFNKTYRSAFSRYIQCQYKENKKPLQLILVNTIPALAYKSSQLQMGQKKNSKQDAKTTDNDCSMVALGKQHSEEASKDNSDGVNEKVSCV

5-HT1A(A365N) = test: 5-HT1A-Gi BRET at mutant receptor A365N; format: cell-based, human; conditions: 5-HT1A A365N versus wild type
5-HT2A(V366N) = 5-HT2A(V366N) (Homo sapiens, UniProt P28223, V366N); conditions: 5-HT2A V366N versus wild type
Chain of 5-HT2A(V366N) (P28223 whole entry V366N): as the sequence (P28223 whole entry N343A) above, with A343N, V366N counted along it

Structure (SMILES): COc1ccc2[nH]cc(CCN3CC=CC3)c2c1F [4-F,5-MeO-3-PyrrolineT]
- EC50 (5-HT1A): 0.00022 µM

Structure (SMILES): COc1ccc2[nH]cc(CCN(C)C)c2c1F [4-F,5-MeO-DMT]
- decrease in 5-HT2A potency (5-HT2A): 3 fold
- increase in potency at 5-HT1A (5-HT1A; relative to 5-MeO-DMT): 14 fold

Structure (SMILES): COc1ccc2[nH]cc(CCN3CCCC3)c2c1F [4-F,5-MeO-PyrT, 4-fluoro, 5-methoxypyrrolidinyl-tryptamine]
- % Bound Mean ([1]; Human Plasma): 26.01%
- % Recovery ([1]; Human Plasma): 81.8%
- % Unbound ([1]; Human Plasma): 73.99%
- fu ([1]; Human Plasma): 0.740
- % Compound remaining at 4 h ([1]; Human Plasma): 97.9%
- % Bound R1 ([1]; Human Plasma, replicate 1, 4 h at 37 °C): 22.19%
- activity at other neurotransmitter transporters (in words) [2]: substantially reduced activity
- AUClast ([3]; Brain): 128.34 ng·h/mL
- Cmax ([3]; Brain): 143.35 ng/mL
- AUClast ([3]; Plasma): 26.40 ng·h/mL
- Cmax ([3]; Plasma): 44.02 ng/mL
- time within which compound was largely cleared ([3]; 1 mg kg^-1 s.c.): ≤ 2 h
- total brain-to-plasma ratio ([3]; 1 mg kg^-1 s.c.): 3.3
- unbound brain-to-plasma ratio ([3]; 1 mg kg^-1 s.c.): 0.91
- time of peak brain penetration ([3]; 1 mg kg^-1 s.c., following drug administration): 30 min
- estimated free drug concentration in the brain at Tmax ([3]; s.c. dose of 1 mg kg^-1, at 82.5% brain tissue binding): about 100 nM
- locomotor activity in the open-field test (in words) [4]: dose-dependent locomotor suppression
- lowest dose that produced suppression of locomotion [4]: 0.03 mg/kg
- EC50 (5-HT2A; read-out: Gq BRET EC50, 5-HT2A-mediated Gq activation): 0.3 µM
- % Bound Mean ([5]; Mouse Plasma): 37.36%
- % Recovery ([5]; Mouse Plasma): 84.7%
- % Unbound ([5]; Mouse Plasma): 62.64%
- fu ([5]; Mouse Plasma): 0.626
- % Compound remaining at 4 h ([5]; Mouse Plasma): 105.6%
- % Bound R1 ([5]; Mouse Plasma, replicate 1, 4 h at 37 °C): 32.04%
- maximum drug effect (Emax) (5-HT1A): 102.8 % of 5-HT
- selectivity for 5-HT1A > 5-HT2A (5-HT1A): greater than 800 fold
- EC50 (5-HT1A): 0.00037 µM
- activity at other 5-HT receptors (in words) [6]: substantially reduced activity
- sucrose preference in stressed mice relative to vehicle-treated animals ([7]; 1 mg kg^-1 s.c., 1% sucrose two-bottle choice): significantly increased sucrose preference
- social avoidance phenotype (decreased interaction ratio) in stress-exposed mice ([8]; 1 mg kg^-1 s.c. 1 h after last defeat, SI test 24 h later): rescued
- interaction ratio in control mice, drug versus vehicle ([8]; 1 mg kg^-1 s.c., non-stressed mice): did not show any distinguishable differences in IR
- increased time in the corners of the arena in defeated mice ([8]; drug-treated stressed mice): no longer observed
- number of resilient mice (SI ratio > 1) ([8]; drug-treated versus vehicle-treated stressed mice): increased the number of resilient mice
- % Bound Mean [9]: 82.5%
- % Recovery [9]: 88%
- % Unbound [9]: 17.5%
- brain tissue binding [9]: 82.5%
- fu [9]: 0.175
- % Compound remaining at 4 h [9]: 96%
- % Bound R1 ([9]; replicate 1, 4 h at 37 °C): 84.3%
- activity at the serotonin transporter (in words) [10]: substantially reduced activity
- HTR (in words) ([11]; doses up to 3 mg kg^-1, in the presence or absence of WAY-100635): did not produce notable HTR

Structure (SMILES): CN(C)CCc1c[nH]c2ccc(O)c(F)c12 [4-F,5-OH-DMT]
- decrease in potency by N343A mutation (5-HT2A(N343A)): ~19 fold

Structure (SMILES): COc1ccc2[nH]cc(CCN3CC=CC3)c2c1 [5-MeO-3-PyrrolineT]
- EC50 (5-HT1A): 0.0003 µM
- further increase in potency at 5-HT1A (5-HT1A; relative to 5-MeO-PyrT): around eightfold

Structure (SMILES): CCN(CC)CCc1c[nH]c2ccc(OC)cc12 [5-MeO-DET]
- 5-HT1A efficacy (in words) (5-HT1A): full efficacy
- EC50 (5-HT1A): 0.0371 µM

Structure (SMILES): CCN(C)CCc1c[nH]c2ccc(OC)cc12 [5-MeO-MET]
- locomotor activity in the open-field test (in words) [4]: dose-dependent locomotor suppression
- 5-HT1A efficacy (in words) (5-HT1A): full efficacy
- EC50 (5-HT1A): 0.0259 µM
- HTR (in words) ([11]; following co-administration of the 5-HT1A-selective antagonist WAY-100635): strong dose-dependent activity

Structure (SMILES): COc1ccc2[nH]cc(CCN3CCCCC3)c2c1 [5-MeO-PipT, 5-methoxypiperidinyl-tryptamine]
- EC50 (5-HT1A): 0.0885 µM
- loss of potency at 5-HT1A (5-HT1A; relative to 5-MeO-PyrT): ~42 fold

Structure (SMILES): COc1ccc2[nH]cc(CCN3CCCC3)c2c1 [5-MeO-PyrT, 5-methoxy-N,N-pyrrolidinyl-tryptamine]
- decrease in 5-HT2A potency (5-HT2A): about 3 fold
- selectivity for 5-HT1A > 5-HT2A (5-HT1A): > 38 fold
- increase in 5-HT1A > 5-HT2A selectivity (5-HT1A; cyclization of the amine moiety alone, relative to 5-MeO-DMT): approximately 38 fold
- EC50 (5-HT1A): 0.0021 µM
- increase in potency at 5-HT1A (5-HT1A; relative to 5-MeO-DMT): about 12 fold

Structure (SMILES): CN(C)CCc1c[nH]c2ccc(O)cc12 [5-OH-DMT, bufotenine]
- decrease in potency by A365N mutation (5-HT1A(A365N)): about 18 fold

Structure (SMILES): NC(=O)N1c2ccccc2C=Cc2ccccc21 [Carbamazepine, reference compound]
- % Compound remaining at 4 h [9]: 96%
- fraction unbound at 4 h, 5 µM ([9]; pH 7.4, % Unbound): 0.118
- fraction unbound at 4 h, 5 µM ([9]; pH 7.4, fu): 0.118

Structure (SMILES): CN(C)CCc1c[nH]c2ccccc12 [DMT, N,N-dimethyltryptamine, reference compound]
- effect of N343A mutation on potency (in words) (5-HT2A(N343A)): minor effects

Structure (SMILES): CCN(CC)C(=O)[C@@H]1C=C2c3cccc4[nH]cc(c34)C[C@H]2N(C)C1 [LSD, lysergic acid diethylamide]
- effect of V366N mutation on signalling efficacy at 5-HT2A (in words) (5-HT2A(V366N)): increase in signalling efficacy

Structure (SMILES): COc1ccccc1N1CCN(CCN(C(=O)C2CCCCC2)c2ccccn2)CC1 [WAY-100635, reference compound]
- increase of sucrose preference in stressed mice, treatment alone ([7]; stressed mice): not significant

Structure (SMILES): CC(=O)CC(c1ccccc1)c1c(O)c2ccccc2oc1=O (stereo not shown) [Warfarin, reference compound]
- % Compound remaining at 4 h ([1]; Human Plasma): 108.8%
- fraction unbound at 4 h, 5 µM ([1]; human, human plasma, pH 7.4, % Bound R2, Human Plasma, replicate 2, 4 h at 37 °C): 0.015
- % Compound remaining at 4 h ([5]; Mouse Plasma): 103.3%
- fraction unbound at 4 h, 5 µM ([5]; pH 7.4, % Bound R2, Mouse Plasma, replicate 2, 4 h at 37 °C): 0.067
- fraction unbound at 4 h, 5 µM ([5]; pH 7.4, % Unbound): 0.064
- fraction unbound at 4 h, 5 µM ([5]; pH 7.4, fu): 0.064

Structure (SMILES): O=C1CCc2ccc(OCCCCN3CCN(c4cccc(Cl)c4Cl)CC3)cc2N1 [aripiprazole, reference compound]
- maximum drug effect (Emax) (5-HT1A): 77.1 % of 5-HT

Structure (SMILES): O=C1CC2(CCCC2)CC(=O)N1CCCCN1CCN(c2ncccn2)CC1 [buspirone, reference compound]
- maximum drug effect (Emax) (5-HT1A): 93.4 % of 5-HT

Structure (SMILES): N#Cc1ccc2[nH]cc(CCCCN3CCN(c4ccc5oc(C(N)=O)cc5c4)CC3)c2c1 [vilazodone, reference compound]
- lowest concentration showing activity (5-HT1A; 5-HT1A Gi BRET, suspected slow binding kinetics): 30 pM
- maximum drug effect (Emax) (5-HT1A): 97.4 % of 5-HT
